Calls of active or inactive are those of the source. No cut-off for these calls is given here.
What was measured:
Pseudomonas aeruginosa [1] = experiment: Antibacterial activity against Pseudomonas aeruginosa PAO1 after 20 hrs by microdilution method; format: functional; conditions: PAO1, 20 h
How it was run: (§1)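 Incubated ~20 h at 37°C, then read at 630 nm. MIC is the lowest concentration with no detectable growth. Daptomycin assays had 2 mM Ca²⁺ added to the medium. Repeated several times by different investigators.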

Escherichia coli [2] = experiment: Antibacterial activity against Escherichia coli ATCC 25922 after 20 hrs by microdilution method; format: functional; conditions: ATCC 25922, 20 h; how it was run: as §1
[3] = Hemolytic activity against human RBC after 1 hr; format: ADME, cell-based, Erythrocyte; conditions: human red blood cells
How it was run: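 Human red blood cells were washed three times in normal saline (800 g, 10 min) and made up as a 2% suspension. After centrifugation, supernatant absorbance was read at 545 nm. Lysis was set at 100% for 1% Triton X-100 and 0% for untreated cells; HL50 is the 50% hemolytic concentration.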

Staphylococcus aureus [4] = experiment: Antibacterial activity against methicillin-resistant Staphylococcus aureus USA300 after 20 hrs by microdilution method; format: functional; conditions: USA300, 20 h
How it was run: (§2)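 MIC = lowest concentration with no detectable growth. pH series run at pH 6.8, 7.4 and 8.0. Daptomycin wells carried 2 mM Ca²⁺. Repeated by different investigators on different dates.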

[5] = Retention time of the compound by HPLC method; format: physicochemical
[6] = Therapeutic index, ratio of HC50 for human RBC to MIC for methicillin-resistant Staphylococcus aureus USA300; conditions: human red blood cells, read-out: TI
How it was run: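 Supernatant hemoglobin read at 545 nm; 1% Triton X-100 = 100% lysis, untreated = 0%. HL50 divided by USA300 MIC gives the selectivity index.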

Klebsiella pneumoniae = experiment: Antibacterial activity against Klebsiella pneumoniae ATCC 13883 after 20 hrs by microdilution method; format: functional; conditions: ATCC 13883, 20 h; how it was run: as §1
Staphylococcus aureus [7] = experiment: Antibacterial activity against Staphylococcus aureus Mu50 after 20 hrs by microdilution method; format: functional; conditions: Mu50, 20 h; how it was run: as §1
Staphylococcus aureus [8] = experiment: Antibacterial activity against Staphylococcus aureus Newman after 20 hrs by microdilution method; format: functional; how it was run: as §1
Staphylococcus aureus [9] = experiment: Ratio of MIC for methicillin-resistant Staphylococcus aureus USA300 in presence of 100 mM NaCl to MIC for methicillin-resistant Staphylococcus aureus USA300 in absence of 100 mM NaCl; format: functional
How it was run: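 Broth microdilution MIC against S. aureus USA300 in TSB with and without 100 mM NaCl. Inoculum 10⁶ CFU/mL exponential-phase cells, ~20 h at 37°C, OD630 read-out, no-growth endpoint. Ratio of MIC with salt to MIC without salt.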

Staphylococcus aureus [10] = experiment: Antibacterial activity against Staphylococcus aureus USA400 after 20 hrs by microdilution method; format: functional; conditions: USA400, 20 h; how it was run: as §1
Staphylococcus aureus [11] = experiment: Antibacterial activity against Staphylococcus aureus UAMS-1 after 20 hrs by microdilution method; format: functional; conditions: UAMS-1, 20 h; how it was run: as §1
Staphylococcus aureus [12] = experiment: Antibacterial activity against Staphylococcus aureus USA200 after 20 hrs by microdilution method; format: functional; conditions: USA200, 20 h; how it was run: as §1
Staphylococcus aureus [13] = experiment: Induction of membrane damage in methicillin-resistant Staphylococcus aureus USA300 measured for 90 mins by propidium iodide staining based fluorescence spectroscopic analysis; format: functional
Pseudomonas aeruginosa [14] = experiment: Antibacterial activity against Pseudomonas aeruginosa PAO1 after overnight incubation by broth microdilution method; format: functional
Escherichia coli [15] = experiment: Antibacterial activity against Escherichia coli K-12 after overnight incubation by broth microdilution method; format: functional
Staphylococcus aureus [16] = experiment: Antibacterial activity against methicillin-resistant Staphylococcus aureus USA300 LAC after overnight incubation by broth microdilution method; format: functional; how it was run: as §2

CC(C)(c1c[nH]c2cc(C3=NCCN3)ccc12)c1c[nH]c2cc(C3=NCCN3)ccc12.CS(=O)(=O)O.CS(=O)(=O)O
MIC (Pseudomonas aeruginosa [1]): > 50 µM
MIC (Escherichia coli [2]): > 50 µM
HC50 at 1 h [3]: > 830 µM
MIC (Staphylococcus aureus [4]): 25 µM
Retention_time [5]: 10.005 min
selectivity ratio [6]: 33
MIC (Klebsiella pneumoniae): > 50 µM

CS(=O)(=O)O.CS(=O)(=O)O.Clc1ccc(C(c2c[nH]c3cc(C4=NCCN4)ccc23)c2c[nH]c3cc(C4=NCCN4)ccc23)cc1
MIC (Pseudomonas aeruginosa [1]): 25 µM
MIC (Staphylococcus aureus [7]): 6.2 µM
MIC (Staphylococcus aureus [8]): 6.2 µM
MIC (Escherichia coli [2]): > 50 µM
Ratio (Staphylococcus aureus [9]): <=2
MIC (Staphylococcus aureus [10]): 6.2 µM
MIC (Staphylococcus aureus [11]): 12.5 µM
HC50 at 1 h [3]: 150 µM
MIC (Staphylococcus aureus [12]): 6.2 µM
MIC (Staphylococcus aureus [4]): 3.1 to 6.2 µM
Retention_time [5]: 11.491 min
Activity (Staphylococcus aureus [13]): Active
selectivity ratio [6]: 24 to 48
MIC (Klebsiella pneumoniae): > 50 µM

CS(=O)(=O)O.CS(=O)(=O)O.c1cc2c(C(c3c[nH]c4cc(C5=NCCN5)ccc34)C3CCCCC3)c[nH]c2cc1C1=NCCN1
MIC (Pseudomonas aeruginosa [1]): > 50 µM
MIC (Escherichia coli [2]): > 50 µM
HC50 at 1 h [3]: 20 to 40 µM
MIC (Staphylococcus aureus [4]): 3.1 µM
Retention_time [5]: 11.832 min
selectivity ratio [6]: 7 to 14
MIC (Klebsiella pneumoniae): > 50 µM

Brc1cccc(Br)c1C(c1c[nH]c2cc(C3=NCCN3)ccc12)c1c[nH]c2cc(C3=NCCN3)ccc12.CS(=O)(=O)O.CS(=O)(=O)O
MIC (Pseudomonas aeruginosa [1]): > 50 µM
MIC (Staphylococcus aureus [7]): 6.2 µM
MIC (Staphylococcus aureus [8]): 3.1 to 6.2 µM
MIC (Escherichia coli [2]): > 50 µM
MIC (Staphylococcus aureus [10]): 3.1 µM
MIC (Staphylococcus aureus [11]): 6.2 µM
HC50 at 1 h [3]: 150 µM
MIC (Staphylococcus aureus [12]): 3.1 µM
MIC (Staphylococcus aureus [4]): 3.1 to 12.5 µM
Retention_time [5]: 11.159 min
Activity (Staphylococcus aureus [13]): Active
selectivity ratio [6]: 24 to 48
MIC (Klebsiella pneumoniae): > 50 µM

H-GLLSLLSLLGKLL-NH2
MIC (Pseudomonas aeruginosa [14]): > 120 µM
MIC (Escherichia coli [15]): > 120 µM
MIC (Staphylococcus aureus [16]): 3.1 µM

CCC(CC)(c1c[nH]c2cc(C3=NCCN3)ccc12)c1c[nH]c2cc(C3=NCCN3)ccc12.CS(=O)(=O)O.CS(=O)(=O)O
MIC (Pseudomonas aeruginosa [1]): > 50 µM
MIC (Escherichia coli [2]): > 50 µM
Ratio (Staphylococcus aureus [9]): <=2
HC50 at 1 h [3]: 300 µM
MIC (Staphylococcus aureus [4]): 6.2 µM
Retention_time [5]: 11.015 min
selectivity ratio [6]: 48
MIC (Klebsiella pneumoniae): > 50 µM

CS(=O)(=O)O.CS(=O)(=O)O.c1ccc(C(c2c[nH]c3cc(C4=NCCN4)ccc23)c2c[nH]c3cc(C4=NCCN4)ccc23)cc1
MIC (Pseudomonas aeruginosa [1]): > 50 µM
MIC (Escherichia coli [2]): > 50 µM
HC50 at 1 h [3]: 600 µM
MIC (Staphylococcus aureus [4]): 25 µM
Retention_time [5]: 10.643 min
selectivity ratio [6]: 24
MIC (Klebsiella pneumoniae): > 50 µM

CS(=O)(=O)O.CS(=O)(=O)O.Cn1cc(C2(c3cn(C)c4cc(C5=NCCN5)ccc34)CCCCC2)c2ccc(C3=NCCN3)cc21
MIC (Staphylococcus aureus [7]): 25 µM
MIC (Staphylococcus aureus [8]): 12.5 µM
Ratio (Staphylococcus aureus [9]): <=2
MIC (Staphylococcus aureus [10]): 12.5 µM
MIC (Staphylococcus aureus [11]): ≥ 25 µM
MIC (Staphylococcus aureus [12]): 25 µM
MIC (Staphylococcus aureus [4]): 12.5 to 25 µM

From ChEMBL document CHEMBL3875203, “Small molecule mimics of DFTamP1, a database designed anti-Staphylococcal peptide” (Bioorg Med Chem, 2017)
